Only some compounds are listed: those with a hit (about 4.6% of all), similar ones and a draw of the others.
GPR7 antagonist – GPR7 receptor antagonists, primary screen, cell-based, fluorescence, single concentration; Neuropeptides B/W receptor type 1 (Homo sapiens), P48145; GPR7-expressing cells, fluorescence antagonist assay; inhibition, % at 4.4 µM; 290,000 tested, 1.1% active; AID 1861, 2009; in the data active means inhibition above about 16%, passing the limit was not always enough;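 further: cells stimulated with the agonist NPW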
OX1R antag-1 – OX1R (HCRTR1) antagonists, primary screen, fluorescence, CHO/OX1R cells, Fluo-8 calcium, orexin A; Orexin/Hypocretin receptor type 1 (Homo sapiens), O43613; Fluo-8 calcium fluorescence; inhibition, % at 5 µM; 330,000 tested, 0.43% active; AID 434989, 2010;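 active means inhibition above its plate's threshold, mean inhibition of all tested compounds on the plate plus 3 SD, cut at about 37% in these data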
Target sequence (O43613 whole entry, looked up): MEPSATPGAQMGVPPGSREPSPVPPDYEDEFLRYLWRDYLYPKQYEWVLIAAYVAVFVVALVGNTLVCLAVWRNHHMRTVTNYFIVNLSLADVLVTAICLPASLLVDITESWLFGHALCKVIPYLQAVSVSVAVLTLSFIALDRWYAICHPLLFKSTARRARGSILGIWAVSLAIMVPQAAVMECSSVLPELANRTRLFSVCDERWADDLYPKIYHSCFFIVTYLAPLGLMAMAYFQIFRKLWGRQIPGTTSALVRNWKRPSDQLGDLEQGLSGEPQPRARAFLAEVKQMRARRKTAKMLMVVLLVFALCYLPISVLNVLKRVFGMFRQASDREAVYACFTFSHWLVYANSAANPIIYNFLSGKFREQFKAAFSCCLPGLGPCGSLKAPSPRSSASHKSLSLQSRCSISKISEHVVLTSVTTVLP
CHO parental Ca – ATP-evoked calcium signal inhibitors, parental CHO, primary screen, counter-screen for OX1R antagonist project, cell-based, fluorescence, Fluo-8 calcium dye. parental CHO-K1, ATP-induced calcium, Fluo-8 fluorescence. inhibition, % at 5.6 µM. 330,000 tested, 0.63% active;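 active means inhibition above that plate's mean sample inhibition plus 3 SD, cut at about 26% in these data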
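Test system: untransfected parental CHO cell line; also added: ATP stimulus; dosing: 5.6 µM, single dose; signal: calcium-sensitive Fluo-8 fluorescence; measure: percent inhibition of ATP-evoked calcium rise, normalized to controls; benchmarks: low control ATP plus DMSO, high control DMSO only; replication: one well per compound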
TAAR1 antag – human TAAR1 antagonists, primary screen, Fluo-8 calcium fluorescence, CHO RD-HGA16 cells; Trace amine-associated receptor 1 (Homo sapiens), Q96RJ0; 360,000 tested, 1.5% active; antagonist; inhibition, % at 3 µM;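 active means inhibition above a per-plate cutoff, the mean inhibition of test compounds on that plate plus 3 SD, cut at about 49% in these data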
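Test system: CHO RD-HGA16 cells bearing hTAAR1 | Reagent: β-PEA, EC80 | Compound dosing: 3 µM, single point | Schedule: Dye loading 75 min at 37 °C, then 30 min room temperature | Signal: Calcium fluorescence with Fluo-8 | Evaluation: Percent inhibition of PEA-evoked calcium signal, max/basal emission ratio | Control set: DMSO-only wells and EC80 β-PEA-stimulated wells | Repeats: Singlicate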
OX1R antag-2 – antagonists of human orexin 1 receptor (OX1R); Orexin/Hypocretin receptor type 1 (Homo sapiens), O43613; AID 485270, 2010; 330,000 tested, 1.8% active; OX1R-expressing cells, FRET antagonist read-out; inhibition, % at 6.6 µM; in the data active means inhibition mostly above about 38%, no sharp cut-off; inactive means mostly below about 40%
TAAR1 agonist – human TAAR1 agonists, primary screen, Fluo-8 calcium fluorescence, CHO RD-HGA16 cells; 360,000 tested, 0.99% active; vehicle wells 0%, saturating PEA agonist 100%; AID 624467, 2012; activation, % at 3 µM; Trace amine-associated receptor 1 (Homo sapiens), Q96RJ0;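 active means activation above the mean activation of all test compounds in the run plus 3 SD, cut at about 38% in these data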
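Test system: RD-HGA16 (CHO) cells co-expressing Gα16 and hTAAR1; dosing: one-point dosing at 3 µM (nominal); timing: 17-24 h seeding, 75 min 37 °C dye, 30 min RT; signal: kinetic Fluo-8 calcium fluorescence; read-out basis: % activation relative to PEA EC100 response; controls: DMSO and PEA EC100; replicates: n 1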
GPR7 antag cf – GPR7 receptor antagonists, confirmation, cell-based, fluorescence, single concentration | shares compounds with GPR7 antagonist | GPR7-expressing cells, calcium fluorescence antagonist mode | inhibition, % at 4.4 µM | 2,400 tested, 52% active | AID 1952, 2009; in the data active means inhibition above about 24%;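 further: stimulated with the GPR7 agonist NPW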
MCHR1 antag – MCHR1 antagonists in cells, counter-screen for GPR7 antagonist project, cell-based, fluorescence, human | shares compounds with GPR7 antagonist | MCHR1-expressing cells, fluorescence antagonist assay | inhibition, % at 4.4 µM | 2,400 tested, 62% active; in the data active means inhibition above about 22%
Numbers stand for hits; – = inactive; · = not tested or not shown.

SMILES	GPR7 antagonist	OX1R antag-1	CHO parental Ca	TAAR1 antag	OX1R antag-2	TAAR1 agonist	GPR7 antag cf	MCHR1 antag
C[C@H]1CN([C@@H](C)CO)C(=O)CCCn2cc(nn2)CO[C@@H]1CN(C)C(=O)Nc1ccc(N2CCCCC2)cc1	·	·	·	–	·	–	·	·
CCCCCCN1C=CC(=C/C=C(\C#N)C(=O)OCC)C=C1	29.6	99.2	73.8	59.7	–	113.7	46.5	63.7
CC(CCc1ccccc1)NC(=O)COC(=O)c1ccc(S(C)(=O)=O)c([N+](=O)[O-])c1 (stereo not drawn)	52.1	–	–	–	69.4	–	92.1	48.0
Cc1cc(C)nc(/N=C(\N)Nc2ccc(OCc3ccccc3)cc2)n1	101	105	89	106	–	127	99	107
O=C(O)c1ccc(CNS(=O)(=O)c2ccc3ccccc3c2)cc1	23	–	–	–	–	–	–	–
O=C(Nc1ccc(Br)cc1)Nc1ccccc1F	28.2	–	–	–	–	–	59.1	65.4
CCc1nc2ccc(C(=O)NCCCN3CCCC3=O)cn2c1N(CC)CCOC	·	·	·	–	·	–	·	·
CN(C(=O)C=Cc1ccco1)c1ccccc1	·	·	·	–	·	–	·	·
COc1ccc(CCNC(=O)c2ccc3c(c2)OCCO3)cc1	28	–	–	–	–	–	–	–
CC(C)=CCOc1ccc([C@@H]2COc3c(ccc4c3C=CC(C)(C)O4)C2)c(O)c1	·	–	–	–	–	–	·	·
COc1ccccc1CCNC(=O)c1cc(C2CC2)nc2c1cnn2C(C)C	·	·	·	–	·	–	·	·
O=C(Nc1ccccc1)Nc1ccc(Br)c(Cl)c1	29	–	29	–	–	–	50	57
C/C(CC(=O)Nc1ccccc1)=N\NC(=O)COc1ccc(C)cc1Br	–	–	–	–	–	–	·	·
Cc1cccc(NS(=O)(=O)c2cnc(Cl)c(Br)c2)n1	–	–	–	–	–	–	·	·
COc1cc(C(=O)NC2CCN(Cc3ccccc3)CC2)cc(Cl)c1OC	–	–	–	–	–	–	·	·
CCCCN(CCCC)CC(O)CN(c1cc([N+](=O)[O-])ccc1OC)S(=O)(=O)c1ccccc1 (stereo not drawn)	36	–	–	–	–	–	41	34
O=[N+]([O-])c1ccc(N2CCN(CCO)CC2)cc1Sc1nc2ccccc2[nH]1	–	–	–	–	–	–	·	·
O=C(Nc1ccc(N2CCN(c3ccc(C(F)(F)F)cn3)CC2)nc1)c1cccs1	–	–	–	–	–	–	·	·
CCc1noc(C)c1C(=O)N1CC(C)SC1=Nc1ccc(Cl)cc1 (stereo not drawn)	·	–	–	–	–	–	·	·
COCCN1Cc2cccc(C(=O)Nc3ccc(S(=O)(=O)N4CCCCC4)cc3)c2C1=O	24	–	–	–	–	–	–	–
CCc1c(C(=O)NCCc2ccc(OC)c(OC)c2)[nH]c(C)c1C(C)=O	–	–	–	–	–	–	·	·
COc1ccccc1N/C(N)=N/c1nc(C)cc(C)n1	–	–	–	–	–	–	·	·
Cn1c(Cc2ccccc2)nnc1SCC(=O)NC1CCCC1	39.3	–	–	–	–	–	–	–
Cc1ccc(C(=O)Nc2ccc(S(=O)(=O)N3CCN(C)CC3)cc2)cc1	45	–	–	–	–	–	–	–
CCCc1cc(=O)oc2cc(OCC(=O)N3CCC(C(N)=O)CC3)ccc12	23	–	–	–	–	–	–	–
SMILES	GPR7 antagonist	OX1R antag-1	CHO parental Ca	TAAR1 antag	OX1R antag-2	TAAR1 agonist	GPR7 antag cf	MCHR1 antag
COc1ccc(Nc2nnc(-c3ccc(C(=O)NCCO)cc3)c3ccccc23)cc1	60.5	–	–	–	–	–	–	35.9
CCN1CCN(c2ncnc3c2cnn3-c2ccccc2)CC1	–	–	–	–	–	–	·	·
CCCCn1cnc2c(c(-c3ccccc3)c(-c3ccccc3)n2Cc2ccco2)c1=N	32.4	–	–	–	–	–	54.4	96.8
CCOC(=O)c1c(CNc2ccncc2)n(C)c2cc(Br)c(O)cc12	–	–	–	–	–	–	·	·
N#CC(C#N)=Cc1cnc(N2CCN(c3ccccc3)CC2)s1	41	–	–	–	–	–	–	42
O=C(CSc1nccn1-c1ccccc1)Nc1ccc2c(c1)OCO2	28	–	–	–	–	–	26	24
Cc1c(C(=O)NC(=S)NCC(C)C)oc2ccccc12	–	–	–	–	–	–	·	·
O=C(Oc1ccc(NC2=C(Cl)C(=O)c3ccccc3C2=O)cc1)c1ccc([N+](=O)[O-])cc1	–	·	·	·	·	·	·	·
CCCCCCn1c2c(c(=N)c3c1CCC3)CCC2	37	–	–	–	–	–	42	46
Cc1cc(C)n(C(=O)c2cccc([N+](=O)[O-])c2)n1	–	–	–	–	–	–	·	·
COc1cccc(N=Cc2c(O)c3ccccc3oc2=O)c1	28.5	–	–	–	–	–	–	30.6
COc1ccc(CC(=O)N2CCN=C2SCc2cccc([N+](=O)[O-])c2)cc1	21.3	–	–	–	–	–	41.0	58.4
CC1C/C(=N\NC(=S)NC(C)C)CC(C)(C)C1 (stereo not drawn)	–	–	–	–	–	–	·	·
Cc1ccc(/C=C2\SC(=S)N(CCC(=O)N3CCCCC3)C2=O)cc1	–	–	–	–	–	–	·	·
CCOc1ccc(CCNC(=O)C2CCN(S(=O)(=O)N3CCC(C)CC3)CC2)cc1OCC	–	–	–	–	–	–	·	·
COC(C(=O)Nc1ccc(S(=O)(=O)Nc2ccc(F)cc2)cc1)c1ccccc1 (stereo not drawn)	22	–	–	–	–	56	51	39
Cc1ccccc1NC(=O)CNC(=O)c1ccc(C(F)(F)F)cc1	–	–	–	–	–	–	·	·
O=C(NNS(=O)(=O)c1ccccc1F)c1ccccc1-n1cccc1	–	–	–	–	–	–	·	·
Cc1cccc(-n2c(C)cc(C)c(C#N)c2=O)c1	–	–	–	–	–	–	·	·
CC(=C\c1ccccc1)/C=C1/SC(=S)N(CCCC(=O)O)C1=O	39	·	·	–	·	–	–	–
Cn1c(O)c(C2=c3ccccc3=NC2=O)sc1=Nc1ccc(Cl)cc1	–	–	–	–	–	–	·	·

Screening results from PubChem.
